What is called IC50 is the concentration that inhibits the measured activity by half. What is called Papp A→B is the apparent permeability from the apical to the basolateral side of a cell layer.

Converted amounts (≈) assume the structure as drawn.

Data set [1] addresses T1, Carbamoyl-phosphate synthase [ammonia], mitochondrial (Homo sapiens, UniProt P31327).
T1 sequence (P31327 whole entry): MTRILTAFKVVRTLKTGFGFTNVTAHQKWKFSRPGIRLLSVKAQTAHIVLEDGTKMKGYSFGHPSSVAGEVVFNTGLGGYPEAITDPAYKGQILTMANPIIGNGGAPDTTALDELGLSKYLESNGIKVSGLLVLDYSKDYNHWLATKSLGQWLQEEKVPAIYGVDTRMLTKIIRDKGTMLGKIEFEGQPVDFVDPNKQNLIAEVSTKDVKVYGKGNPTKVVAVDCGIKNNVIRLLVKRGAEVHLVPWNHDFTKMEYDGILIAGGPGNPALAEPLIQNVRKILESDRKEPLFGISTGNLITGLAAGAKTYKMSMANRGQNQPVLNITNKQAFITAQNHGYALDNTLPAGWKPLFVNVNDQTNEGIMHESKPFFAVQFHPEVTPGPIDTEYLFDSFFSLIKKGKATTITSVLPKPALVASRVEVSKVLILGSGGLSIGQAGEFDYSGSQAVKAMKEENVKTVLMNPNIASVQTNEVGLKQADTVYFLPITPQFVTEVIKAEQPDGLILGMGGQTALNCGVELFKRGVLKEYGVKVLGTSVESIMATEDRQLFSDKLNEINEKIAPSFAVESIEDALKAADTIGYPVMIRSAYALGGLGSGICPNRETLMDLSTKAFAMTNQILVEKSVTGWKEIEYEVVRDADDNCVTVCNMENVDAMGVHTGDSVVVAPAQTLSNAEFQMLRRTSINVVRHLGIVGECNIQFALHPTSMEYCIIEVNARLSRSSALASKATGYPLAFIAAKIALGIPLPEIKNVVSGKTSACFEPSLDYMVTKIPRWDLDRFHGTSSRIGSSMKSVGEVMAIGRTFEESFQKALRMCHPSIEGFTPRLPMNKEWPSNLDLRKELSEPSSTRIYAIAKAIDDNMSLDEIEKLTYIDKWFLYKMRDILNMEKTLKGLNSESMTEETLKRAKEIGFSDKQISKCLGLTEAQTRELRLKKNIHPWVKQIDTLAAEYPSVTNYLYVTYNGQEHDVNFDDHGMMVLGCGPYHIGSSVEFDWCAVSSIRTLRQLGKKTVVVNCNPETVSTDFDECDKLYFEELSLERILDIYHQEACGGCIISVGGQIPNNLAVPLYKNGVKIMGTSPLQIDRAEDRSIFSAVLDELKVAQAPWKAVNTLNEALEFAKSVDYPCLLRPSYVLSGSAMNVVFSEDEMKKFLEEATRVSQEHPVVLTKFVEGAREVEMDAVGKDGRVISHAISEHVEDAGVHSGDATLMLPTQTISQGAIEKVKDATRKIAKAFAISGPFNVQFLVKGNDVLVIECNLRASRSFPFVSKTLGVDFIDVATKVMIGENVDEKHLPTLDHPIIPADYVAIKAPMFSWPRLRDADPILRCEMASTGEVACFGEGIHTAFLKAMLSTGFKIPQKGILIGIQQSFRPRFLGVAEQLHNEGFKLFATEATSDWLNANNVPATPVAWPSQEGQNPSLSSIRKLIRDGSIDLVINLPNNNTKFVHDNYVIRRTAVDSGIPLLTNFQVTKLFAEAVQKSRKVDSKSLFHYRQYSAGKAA
Description: Allosteric inhibition of His-tagged CPS1 (unknown origin) expressed in baculovirus infected Sf21 insect cells assessed as reduction in ADP level preincubated for 20 mins followed by ATP addition measured after 60 mins by ADP-Glo assay. An outline of the steps:
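CPS1 activity read as ADP formation in the presence of inhibitor. IC50 taken as the average of at least two experimental replicates (N = 2).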

Data set [2] addresses T1, Carbamoyl-phosphate synthase [ammonia], mitochondrial. Description: Inhibition of CPS1 in human pooled hepatocytes assessed as reduction in urea production measured after 16 hrs in presence of NH4Cl by tecan-plate reader analysis. Type of data set: cell-based. Summed up:
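Primary human hepatocytes given 10 mM NH4Cl together with compound over a concentration series. Urea secreted into the medium measured after 16 h. IC50 derived from the inhibition of urea production.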

Data set [3] in a line: Clearance in human pooled hepatocytes assessed per million cells at 1 uM measured up to 120 mins by LC-MS/MS analysis. Type of data set: ADME, cell-based, Hepatocyte. The note with it: read-out: CLH.
Data set [4] in a line: Apparent permeability across apical to basolateral membrane in human Caco2 cells at 5 uM incubated for 2 hrs by LC-MS/MS analysis. The note with it: Caco-2. In kind it is ADME, cell-based.
The nature of data set [5]: Kinetic solubility in Dulbecco's phosphate buffer saline at pH 7.4 by UPLC analysis. In kind it is physicochemical. Particulars: Dulbecco's phosphate buffered saline, read-out: Kinetic_solubility; call rule not given here.
In data set [6] the target is Multifunctional protein CAD (Homo sapiens, UniProt P27708). Put plainly: Inhibition of CAD (unknown origin) CSP2 activity expressed in Escherichia coli BL21 (DE3) preincubated for 20 mins followed by ATP addition measured after 60 mins by ADP-Glo assay.
Chain of Multifunctional protein CAD (P27708 whole entry): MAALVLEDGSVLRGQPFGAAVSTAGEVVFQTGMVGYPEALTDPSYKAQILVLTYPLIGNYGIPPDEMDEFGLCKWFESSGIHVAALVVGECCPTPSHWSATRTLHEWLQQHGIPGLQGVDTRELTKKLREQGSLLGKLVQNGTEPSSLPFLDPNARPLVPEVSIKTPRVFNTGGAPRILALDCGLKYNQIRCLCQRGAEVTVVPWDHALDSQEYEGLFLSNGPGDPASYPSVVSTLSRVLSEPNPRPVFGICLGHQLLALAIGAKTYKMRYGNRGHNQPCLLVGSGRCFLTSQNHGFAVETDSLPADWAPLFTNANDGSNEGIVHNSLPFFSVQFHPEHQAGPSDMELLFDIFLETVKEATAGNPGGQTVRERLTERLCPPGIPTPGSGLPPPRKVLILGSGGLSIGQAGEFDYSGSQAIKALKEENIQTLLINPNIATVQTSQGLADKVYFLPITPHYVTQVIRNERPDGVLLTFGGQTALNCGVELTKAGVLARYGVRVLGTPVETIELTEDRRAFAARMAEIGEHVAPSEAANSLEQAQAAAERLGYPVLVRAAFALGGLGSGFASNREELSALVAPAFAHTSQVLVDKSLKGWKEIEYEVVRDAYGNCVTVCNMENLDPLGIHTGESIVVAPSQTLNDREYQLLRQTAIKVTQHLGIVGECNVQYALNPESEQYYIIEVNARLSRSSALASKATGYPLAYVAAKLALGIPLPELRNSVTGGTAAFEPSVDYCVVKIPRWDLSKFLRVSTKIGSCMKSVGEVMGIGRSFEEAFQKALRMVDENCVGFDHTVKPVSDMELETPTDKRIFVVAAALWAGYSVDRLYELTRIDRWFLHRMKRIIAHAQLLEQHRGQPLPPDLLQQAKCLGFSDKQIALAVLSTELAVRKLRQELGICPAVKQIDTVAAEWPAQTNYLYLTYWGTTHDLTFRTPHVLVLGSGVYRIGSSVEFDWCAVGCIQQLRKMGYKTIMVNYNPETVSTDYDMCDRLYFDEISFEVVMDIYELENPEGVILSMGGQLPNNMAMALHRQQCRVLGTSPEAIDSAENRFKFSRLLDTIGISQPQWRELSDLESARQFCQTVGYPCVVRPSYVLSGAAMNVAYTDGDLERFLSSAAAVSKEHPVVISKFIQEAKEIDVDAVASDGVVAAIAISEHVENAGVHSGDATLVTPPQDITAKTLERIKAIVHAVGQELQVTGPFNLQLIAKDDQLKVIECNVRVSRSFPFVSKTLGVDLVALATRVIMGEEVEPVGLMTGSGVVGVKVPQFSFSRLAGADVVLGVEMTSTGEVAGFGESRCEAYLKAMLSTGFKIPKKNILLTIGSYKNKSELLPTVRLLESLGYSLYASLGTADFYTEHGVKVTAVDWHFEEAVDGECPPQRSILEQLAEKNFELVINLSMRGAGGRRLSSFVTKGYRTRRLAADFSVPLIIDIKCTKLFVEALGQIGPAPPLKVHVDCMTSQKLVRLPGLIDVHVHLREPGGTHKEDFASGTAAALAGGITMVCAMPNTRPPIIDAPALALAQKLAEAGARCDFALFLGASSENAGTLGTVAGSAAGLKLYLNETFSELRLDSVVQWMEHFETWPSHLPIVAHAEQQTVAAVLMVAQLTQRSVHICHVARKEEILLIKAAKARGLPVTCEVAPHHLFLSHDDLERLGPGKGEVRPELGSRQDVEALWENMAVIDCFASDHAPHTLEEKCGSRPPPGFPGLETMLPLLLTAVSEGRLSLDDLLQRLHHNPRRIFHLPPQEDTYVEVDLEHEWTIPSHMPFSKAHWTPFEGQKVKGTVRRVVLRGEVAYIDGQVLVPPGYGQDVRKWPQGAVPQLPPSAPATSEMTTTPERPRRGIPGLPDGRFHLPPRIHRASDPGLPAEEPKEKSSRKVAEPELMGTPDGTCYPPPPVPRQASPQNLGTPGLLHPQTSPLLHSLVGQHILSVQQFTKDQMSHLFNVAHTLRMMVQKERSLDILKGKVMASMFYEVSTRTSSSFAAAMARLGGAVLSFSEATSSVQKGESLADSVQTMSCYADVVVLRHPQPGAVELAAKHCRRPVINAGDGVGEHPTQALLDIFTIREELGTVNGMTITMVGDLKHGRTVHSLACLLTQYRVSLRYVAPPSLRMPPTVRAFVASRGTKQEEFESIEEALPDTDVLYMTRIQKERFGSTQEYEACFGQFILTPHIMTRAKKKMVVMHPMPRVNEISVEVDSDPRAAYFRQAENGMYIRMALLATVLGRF

With `COc1ccc(C(=O)C2CCN(C(=O)c3ccc(OC)cc3F)CC2)c(F)c1`, the IC50 in data set [1] came to 21500 nM.
Same read-out and setting: in the case of `COc1ccc(C(=O)N2C[C@@H](C)N(C(=O)c3ccc(OC(C)C)cc3F)[C@H](C)C2)c(F)c1` it was 1400 nM.
Regarding `COc1ccc(C(=O)N2[C@H](C)CN(C(=O)c3ccc4[nH]ccc4c3)C[C@H]2C)c(F)c1`, the half-inhibitory concentration (IC50) in data set [1] is above 66000 nM; in data set [2], “Not Active”.
As for `CCOc1ccc(C(=O)N2C[C@@H](C)N(C(=O)c3ccc(OC)cc3F)[C@H](C)C2)c(F)c1`, in data set [1], the IC50 was determined as 130 nM.
In the case of `COc1ccc(C(=O)N2CC3CC2CN3C(=O)c2ccc(OC)cc2F)c(F)c1`, the 50% inhibitory concentration (IC50) in data set [1] was above 66000 nM.
For the compound `COc1ccc(C(=O)N2[C@H](C)CN(C(=O)c3cc(NC(C)=O)ccc3F)C[C@H]2C)c(F)c1`, the IC50 in data set [1] is above 66000 nM.
`CCOc1ccc(C(=O)N2[C@H](C)CN(C(=O)c3ccc(OC)cc3F)C[C@H]2C)c(F)c1`: in data set [1], the IC50 was found to be 380 nM.
Turning to `COc1ccc(C(=O)N2[C@H](C)CN(C(=O)c3ccc4cc(C)[nH]c4c3)C[C@H]2C)c(F)c1`, in data set [2] (read-out: IC50), the IC50 was 1000 nM.
As for `COc1ccc(C(=O)N2[C@H](C)CN(C(=O)c3cc(OC)ccc3F)C[C@H]2C)c(F)c1`, the concentration for half-maximal inhibition (IC50) in data set [1] was above 66000 nM.
Take `COc1ccc(C(=O)N2C[C@@H](C)N(C(=O)c3ccc(F)cc3F)[C@H](C)C2)c(F)c1`: the half-inhibitory concentration (IC50) in data set [1] turned out to be 1300 nM.
Consider `COc1ccc(C(=O)N2CCCN(C(=O)c3ccc(OC)cc3F)CC2)c(F)c1`, for which the IC50 in data set [1] stood at 18900 nM.
`COc1ccc(C(=O)N2[C@H](C)CN(C(=O)c3ccc4ccn(C)c4c3)C[C@H]2C)c(F)c1`: the concentration for half-maximal inhibition (IC50) entry in data set [2] is on record as “Not Active”.
As for `COc1ccc(C(=O)N2CC(C)N(C(=O)c3ccc(OC)cc3F)CC2C)c(F)c1` (stereo not drawn), the IC50 in data set [1] was 11400 nM.
Take `COc1ccc(C(=O)N2[C@H](C)CN(C(=O)c3ccc4cc[nH]c4c3)C[C@H]2C)c(F)c1`: the half-inhibitory concentration (IC50) is 66 nM in data set [1], 240 nM in data set [2] (read-out: IC50) and at least 100 µM in data set [6]. Besides, the hepatocyte CLint at 1 µM in data set [3] is 8.7 µL/min/1e6 cells. Also, the Papp A→B at 2 h, 5 µM in data set [4] is 12.3 ×10⁻⁶ cm/s. The solubility kinetic in data set [5] was determined as 148 µM (≈ 60.6 µg/mL).
Take `COc1ccc(C(=O)N2[C@H](C)CN(C(=O)c3cccc(OC)c3F)C[C@H]2C)c(F)c1`: in data set [1], the IC50 was above 66000 nM.
In the case of `Cc1csc(NC(=O)C2CCN(C(=O)N(C)Cc3ccccc3)CC2)n1`, the half-maximal inhibitory concentration (IC50) in data set [1] worked out at 1500 nM. Besides, the hepatocyte CLint at 1 µM in data set [3] stood at 35 µL/min/1e6 cells.

The values above are taken from ChEMBL document CHEMBL4616711, “Discovery of 2,6-Dimethylpiperazines as Allosteric Inhibitors of CPS1” (ACS Med Chem Lett, 2020).
